From ChEMBL document CHEMBL2158000 (Bioorg Med Chem Lett, 2012)

Legend:
[1] = molecular target: T1, Amine oxidase [flavin-containing] A (Homo sapiens, UniProt P21397); assay: Inhibition of human recombinant MAOA using kynuramine as substrate assessed as formation of 4-hydroxyquinoline after 20 mins by fluorescence spectrophotometry
T1 sequence (P21397 whole entry): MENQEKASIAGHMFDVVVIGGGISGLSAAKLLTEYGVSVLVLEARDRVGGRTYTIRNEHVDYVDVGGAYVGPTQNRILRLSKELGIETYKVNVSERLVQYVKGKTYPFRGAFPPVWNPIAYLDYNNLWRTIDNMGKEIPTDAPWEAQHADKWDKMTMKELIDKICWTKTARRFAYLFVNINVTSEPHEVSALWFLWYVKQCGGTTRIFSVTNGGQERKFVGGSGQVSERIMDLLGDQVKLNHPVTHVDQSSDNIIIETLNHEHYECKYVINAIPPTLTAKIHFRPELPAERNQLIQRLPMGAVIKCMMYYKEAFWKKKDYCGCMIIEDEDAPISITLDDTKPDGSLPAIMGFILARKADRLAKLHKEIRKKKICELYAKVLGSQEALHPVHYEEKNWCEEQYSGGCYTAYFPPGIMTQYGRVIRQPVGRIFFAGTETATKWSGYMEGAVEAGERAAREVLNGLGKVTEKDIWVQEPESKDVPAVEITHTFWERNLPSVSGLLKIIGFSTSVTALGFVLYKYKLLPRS

Homo sapiens = organism: Homo sapiens; assay: Selectivity index, ratio of IC50 for human recombinant MAOA to IC50 for human recombinant MAOB
[2] = molecular target: T2, Amine oxidase [flavin-containing] B (Homo sapiens, UniProt P27338); assay: Inhibition of human recombinant MAOB using kynuramine as substrate assessed as formation of 4-hydroxyquinoline after 20 mins by fluorescence spectrophotometry
T2 sequence (P27338 whole entry): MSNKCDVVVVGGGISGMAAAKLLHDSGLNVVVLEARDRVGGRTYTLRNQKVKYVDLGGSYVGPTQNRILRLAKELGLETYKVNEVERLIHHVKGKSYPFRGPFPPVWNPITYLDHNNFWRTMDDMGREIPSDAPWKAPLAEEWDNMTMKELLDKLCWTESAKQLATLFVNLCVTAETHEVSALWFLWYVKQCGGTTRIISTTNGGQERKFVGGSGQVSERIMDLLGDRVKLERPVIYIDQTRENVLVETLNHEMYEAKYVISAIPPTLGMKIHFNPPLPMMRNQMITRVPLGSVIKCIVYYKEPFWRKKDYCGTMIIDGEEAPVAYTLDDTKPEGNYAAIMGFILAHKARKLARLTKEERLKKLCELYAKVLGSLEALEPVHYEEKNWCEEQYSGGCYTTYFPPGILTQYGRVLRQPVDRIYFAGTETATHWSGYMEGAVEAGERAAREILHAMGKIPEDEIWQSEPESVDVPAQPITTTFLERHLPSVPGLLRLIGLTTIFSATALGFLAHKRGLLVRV

[3] = molecular target: T2, Amine oxidase [flavin-containing] B; assay: Reversible inhibition of human recombinant MAOB using kynuramine as substrate assessed as residual activity at 100 times IC50 preincubated for 30 mins followed by 100 fold dilution measured after 20 mins by fluorescence spectrophotometry relative to control
Outline: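 MAO-B was preincubated with inhibitor at 10× and 100× IC50 for 30 min, then diluted to 0.1× and 1× IC50. Residual activity was measured by fluorometry of 4-hydroxyquinoline from kynuramine and expressed as % of control. Irreversible reference inhibitor was at 10× IC50, diluted to 0.1× IC50.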

| SMILES | IC50 [1] [µM] | Ratio IC50 (Homo sapiens) | IC50 [2] [µM] | Activity [3] [%] |
| --- | --- | --- | --- | --- |
| O=C1NC(=O)c2cc(Sc3ccccc3)ccc21 | 8.03 | 8.1 | 0.986 |  |
| O=C1NC(=O)c2cc(SCCc3ccccc3)ccc21 | 2.27 | 76 | 0.03 |  |
| O=C1NC(=O)c2cc(SCc3ccccc3)ccc21 | 1.92 | 427 | 0.0045 | 28 |
| CC(C)CCSc1ccc2c(c1)C(=O)NC2=O | 0.38 | 26 | 0.015 |  |
| O=C1NC(=O)c2cc(SC3CCCCC3)ccc21 | 1.03 | 5.8 | 0.179 |  |
| O=C1NC(=O)c2cc(Sc3ccc(Br)cc3)ccc21 | 1.01 | 2.8 | 0.364 |  |
| O=C1NC(=O)c2cc(Sc3ccc(Cl)cc3)ccc21 | 1.68 | 3.7 | 0.457 |  |

Other lines, results leading:

| IC50 [1] [µM] | Ratio IC50 (Homo sapiens) | IC50 [2] [µM] | Activity [3] [%] | SMILES |
| --- | --- | --- | --- | --- |
| 0.958 | 141 | 0.0068 |  | O=C1NC(=O)c2cc(SCc3ccc(F)cc3)ccc21 |
| 0.273 | 37 | 0.0074 |  | O=C1NC(=O)c2cc(SCc3ccc(Br)cc3)ccc21 |
| 1.63 | 82 | 0.02 |  | COc1ccc(CSc2ccc3c(c2)C(=O)NC3=O)cc1 |
| 0.506 | 90 | 0.0056 |  | O=C1NC(=O)c2cc(SCc3ccc(Cl)cc3)ccc21 |
